ChEMBL document CHEMBL1129796, “(E)-3-[6-[[(2,6-dichlorophenyl)thio]methyl]-3-(2-phenylethoxy)-2- pyridinyl]-2-propenoic acid: a high-affinity leukotriene B4 receptor antagonist with oral antiinflammatory activity” (J Med Chem, 1996)

Key:
Mus musculus [1] = test: Dose required to inhibit 50% of arachidonic acid-induced inflammation after topical administration obtained from dose-response curves; format: functional
Mus musculus [2] = test: Effect on Arachidonic Acid-Induced Mouse Ear Inflammation expressed as percent inhibition of MPO at 50 mg/kg of oral administration; format: functional
Summary of the method: (§1)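 Balb/c mice (20 g; N=6-10 vehicle, typically 5-6 per drug group) dosed intragastrically with compound in distilled water. Thirty minutes later, 1.0 mg arachidonic acid in 20 µL cold acetone applied to left ear. Ear thickness measured 1 h later. Left ears then harvested and MPO activity read spectrophotometrically (Bradley method). ED50 from multiple dose–response studies (4–5 doses) by linear regression.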

Mus musculus [3] = test: Effect on Arachidonic Acid-Induced Mouse Ear Inflammation expressed as percent inhibition of MPO at 500 ug/ear of topical administration
Mus musculus [4] = test: Effect on Arachidonic Acid-Induced Mouse Ear Inflammation expressed as percent inhibition of MPO at 25 mg/kg of oral administration; format: functional; summary of the method: as §1
Mus musculus [5] = test: Dose required to inhibit 50% of arachidonic acid-induced inflammation after oral administration obtained from dose-response curves; format: functional; summary of the method: as §1
[6] = biological target: Leukotriene B4 receptor 1 (Homo sapiens, UniProt Q15722); test: Inhibition of [3H]LTB4 binding to human neutrophils
Summary of the method: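 Intact human PMNs (10^6; >90% neutrophils, >95% viable) incubated with 0.2 nM [3H]LTB4 for 20 min at 0 °C in Hanks balanced salt solution with 0.1% ovalbumin. Compound tested at 0.1 nM–10 µM; nonspecific binding defined with 1 µM unlabeled LTB4. Bound ligand separated by filtration and counted by scintillation. Duplicate curves of 5–8 concentrations, at least two assays.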

Mus musculus [7] = test: Effect on Arachidonic Acid-Induced Mouse Ear Inflammation expressed as percent inhibition of MPO at 1000 ug/ear of topical administration; format: functional
Homo sapiens = organism: Homo sapiens; test: Concentration required to block LTB4 induced degranulation in human PMNs; format: functional
Summary of the method: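 Washed human PMNs (10^6, isolated by Ficoll-Hypaque, dextran sedimentation, hypotonic lysis) in 1 mL Earls balanced salt solution with 20 mM HEPES, 0.1% ovalbumin. Preincubated 10 min with 5 µg/mL cytochalasin B, then compound or vehicle 5 min at 37 °C, then 100 nM LTB4 for 3 min. Supernatant MPO measured kinetically at 460 nm (o-dianisidine/H2O2, pH 6.0). Four curves of 5–7 concentrations; mean IC50 ± SEM.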

[8] = biological target: Cysteinyl leukotriene receptor 1 (Homo sapiens, UniProt Q9Y271); test: Inhibitory concentration LTB4 with [3H]LTD4 in LTD4 receptor binding assay
[9] = biological target: T1, Polyunsaturated fatty acid 5-lipoxygenase (Rattus norvegicus, UniProt P12527); test: Concentration required to inhibit RBL-1 supernatant 5-lipoxygenase
T1 sequence (P12527 whole entry): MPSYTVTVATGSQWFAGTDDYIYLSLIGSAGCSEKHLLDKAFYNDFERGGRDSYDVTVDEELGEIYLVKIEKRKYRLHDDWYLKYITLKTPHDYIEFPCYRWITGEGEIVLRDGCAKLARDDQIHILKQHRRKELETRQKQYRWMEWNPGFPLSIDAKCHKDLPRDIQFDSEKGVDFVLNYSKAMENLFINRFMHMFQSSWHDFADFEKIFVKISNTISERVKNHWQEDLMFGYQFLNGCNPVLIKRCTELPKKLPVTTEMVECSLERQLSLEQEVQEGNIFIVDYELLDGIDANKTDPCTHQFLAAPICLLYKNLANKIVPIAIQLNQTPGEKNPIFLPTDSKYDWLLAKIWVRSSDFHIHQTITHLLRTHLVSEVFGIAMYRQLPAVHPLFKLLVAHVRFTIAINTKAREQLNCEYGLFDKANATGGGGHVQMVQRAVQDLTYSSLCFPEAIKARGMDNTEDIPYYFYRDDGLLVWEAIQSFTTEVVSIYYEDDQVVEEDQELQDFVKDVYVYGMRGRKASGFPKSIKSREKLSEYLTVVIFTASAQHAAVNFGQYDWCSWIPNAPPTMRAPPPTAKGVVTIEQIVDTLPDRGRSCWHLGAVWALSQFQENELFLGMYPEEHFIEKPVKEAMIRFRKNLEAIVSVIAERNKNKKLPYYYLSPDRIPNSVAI

Mus musculus [10] = test: Effect on Arachidonic Acid-Induced Mouse Ear Inflammation expressed as percent inhibition of MPO at 50 ug/ear of topical administration; format: functional

Leukotriene B4 receptor 1, sequence (Q15722 whole entry): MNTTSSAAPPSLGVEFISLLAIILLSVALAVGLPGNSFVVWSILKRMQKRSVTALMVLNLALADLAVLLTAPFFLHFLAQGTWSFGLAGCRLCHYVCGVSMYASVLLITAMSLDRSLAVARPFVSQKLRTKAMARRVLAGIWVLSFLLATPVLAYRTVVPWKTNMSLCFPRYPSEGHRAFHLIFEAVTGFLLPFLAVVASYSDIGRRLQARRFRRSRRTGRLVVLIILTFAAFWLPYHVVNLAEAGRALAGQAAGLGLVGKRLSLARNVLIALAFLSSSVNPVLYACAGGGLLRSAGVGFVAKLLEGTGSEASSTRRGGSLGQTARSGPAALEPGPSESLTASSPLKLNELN
Cysteinyl leukotriene receptor 1, sequence (Q9Y271 whole entry, looked up): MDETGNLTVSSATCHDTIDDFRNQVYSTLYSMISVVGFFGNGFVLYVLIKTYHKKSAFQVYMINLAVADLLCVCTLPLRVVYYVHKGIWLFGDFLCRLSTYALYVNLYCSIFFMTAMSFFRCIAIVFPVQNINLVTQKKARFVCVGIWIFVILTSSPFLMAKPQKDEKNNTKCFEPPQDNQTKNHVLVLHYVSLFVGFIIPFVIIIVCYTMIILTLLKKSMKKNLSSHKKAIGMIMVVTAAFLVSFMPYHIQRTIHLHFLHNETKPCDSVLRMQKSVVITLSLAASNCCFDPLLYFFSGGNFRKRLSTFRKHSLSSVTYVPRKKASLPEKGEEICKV

COc1ccc(CCCCCCCCOc2ccc(C[S+]([O-])c3cccc(N)c3)nc2/C=C/C(=O)O)cc1 (stereo not drawn) gave an ED50 (Mus musculus [1]) of 350 ug ear-1, an inhibition in vivo at 50 mg/kg (Mus musculus [2]) of 0% and an Inhibition (Mus musculus [3]) of 55%.

With O=C(O)/C=C/c1nc(CSc2c(Cl)cccc2Cl)ccc1OCCc1ccc(F)cc1 the inhibition in vivo at 25 mg/kg (Mus musculus [4]) was 75%, the ED50 (Mus musculus [5]) was 14.1 mg/kg and the Ki [6] was 1.5 nM.

Compound COc1ccc(CCCCOc2ccc(CSc3ccccc3)nc2/C=C/C(=O)O)cc1 has an Inhibition (Mus musculus [7]) of 49%, an inhibition in vivo at 50 mg/kg (Mus musculus [2]) of 26% and a Ki [6] of 2.8 nM.

O=C(O)/C=C/c1nc(CSc2c(Cl)cccc2Cl)ccc1OCCCc1ccccc1 was tested, and the Ki [6] was 1.4 nM.

Work on O=C(O)/C=C/c1nc(CSc2c(Cl)cccc2Cl)ccc1OCc1ccc(F)cc1 yielded a Ki [6] of 12 nM.

In the case of O=C(O)/C=C/c1nc(CSc2c(Cl)cccc2Cl)ccc1OCCc1ccc(Cl)cc1, the Ki [6] is reported as 1.3 nM.

With COc1ccc(CCOc2ccc(CSc3c(Cl)cccc3Cl)nc2/C=C/C(=O)O)cc1 the Ki [6] was 1.2 nM.

Compound COc1ccc(CCCCOc2ccc(CSc3c(Cl)cccc3Cl)nc2/C=C/C(=O)O)cc1 has an Inhibition (Mus musculus [7]) of 82%, an inhibition in vivo at 50 mg/kg (Mus musculus [2]) of 54% and an ED50 (Mus musculus [5]) of 57.6 mg/kg. The Ki [6] was 1.5 nM.

For COc1ccc(CCCCCCCCOc2ccc(CSCc3cccc(C(=O)O)c3)nc2/C=C/C(=O)O)cc1, the ED50 (Mus musculus [1]) was 390 ug ear-1, the inhibition in vivo at 50 mg/kg (Mus musculus [2]) was 0% and the Inhibition (Mus musculus [3]) was 69%.

For O=C(O)/C=C/c1nc(CSc2c(Cl)cccc2Cl)ccc1OCCc1ccccc1 [TICOLUBANT], the ED50 (Mus musculus [1]) was 8 ug ear-1, the inhibition in vivo at 25 mg/kg (Mus musculus [4]) was 70% and the IC50 (Homo sapiens) was 53 nM. For the same compound, the IC50 [8] was 16800 nM, the IC50 [9] was 8200 nM and the Inhibition (Mus musculus [10]) was 83%. It also gave an ED50 (Mus musculus [5]) of 14.8 mg/kg and a Ki [6] of 0.78 nM.
